Laboratory results reported in ChEMBL document CHEMBL4715795, “Urolinin: The First Linear Peptidic Urotensin-II Receptor Agonist” (J Med Chem, 2016).
Active and inactive are the calls of the source. The rule behind the calls is not given here. Numbered stars: 1 amine (or outer) side, 2 acyl side, 3 side chain; on linkers, the order of the positions; unused ones are H or OH. Bridge positions count the residues as written; N and C are the ends. Square brackets hold non-standard residues; d marks the D form. Peptide text beside a SMILES is read from it. ξ: configuration not given here. Tyr(3-NO2) = N[C@@H](Cc1ccc(O)c([N+](=O)[O-])c1)C(=O)O; X1 = O=C([C@H](Cc1ccc(O)c(S(=O)(=O)O)c1)N[*:1])[*:2]; 2Nal = N[C@@H](Cc1ccc2ccccc2c1)C(=O)O; ξ2Nal = NC(Cc1ccc2ccccc2c1)C(=O)O

Key:
[1] = biological target: Somatostatin receptor type 1 (Homo sapiens, UniProt P30872); assay: Displacement of [125I-Tyr11]-SS14 from human SSTR1 expressed in HEK293-A cells incubated for 30 mins by gamma counting based competition radioligand binding assay; format: cell-based
Method in brief: (§1)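 Competition binding on HEK293A cells overexpressing the given human SSTR subtype, seeded overnight. Binding buffer: 50 mM Tris-HCl pH 7.4, 5 mM MgCl2, 1 mM CaCl, 0.5% BSA, protease inhibitors. 100000 cpm [125I-Tyr11]-SS14 (chloramine-T iodinated, HPLC-purified) with varying competitor, 30 min at 37 °C. Cells washed four times in cold buffer, lysed in 1 N NaOH, gamma counted. Mean ± SD, three experiments in duplicate.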

Urotensin-2 receptor [2] = biological target: T1, Urotensin-2 receptor (Homo sapiens, UniProt Q9UKP6); assay: Displacement of [125I-Tyr9]-U-II from human U-IIR expressed in HEK293-A cells incubated for 30 mins by gamma counting based competition radioligand binding assay; format: cell-based
T1 sequence (Q9UKP6 whole entry): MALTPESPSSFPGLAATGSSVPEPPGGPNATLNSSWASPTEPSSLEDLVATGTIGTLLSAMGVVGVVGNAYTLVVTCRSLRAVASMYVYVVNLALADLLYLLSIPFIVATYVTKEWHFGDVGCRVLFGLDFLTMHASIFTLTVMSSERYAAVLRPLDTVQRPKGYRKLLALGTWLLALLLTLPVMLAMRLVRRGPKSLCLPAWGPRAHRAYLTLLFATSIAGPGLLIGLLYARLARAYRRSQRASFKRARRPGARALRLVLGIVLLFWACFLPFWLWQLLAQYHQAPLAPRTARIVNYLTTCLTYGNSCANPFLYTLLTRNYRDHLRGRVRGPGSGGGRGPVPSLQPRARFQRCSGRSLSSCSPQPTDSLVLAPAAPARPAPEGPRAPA

[3] = biological target: Somatostatin receptor type 5 (Homo sapiens, UniProt P35346); assay: Displacement of [125I-Tyr11]-SS14 from human SSTR5 expressed in HEK293-A cells incubated for 30 mins by gamma counting based competition radioligand binding assay; format: cell-based; method in brief: as §1
Urotensin-2 receptor [4] = biological target: T1, Urotensin-2 receptor; assay: Agonist activity at human U-IIR expressed in HEK293-A cells by Fluo4-AM dye based intracellular calcium mobilization assay; format: functional, cell-based
[5] = biological target: Somatostatin receptor type 3 (Homo sapiens, UniProt P32745); assay: Displacement of [125I-Tyr11]-SS14 from human SSTR3 expressed in HEK293-A cells incubated for 30 mins by gamma counting based competition radioligand binding assay; format: cell-based; method in brief: as §1
[6] = Half life in 25% human serum by RP-HPLC analysis; format: ADME, cell-free
Method in brief: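 Peptide at 50 μg/mL final in RPMI with 25% (v/v) human serum, pre-equilibrated at 37 °C. Samples taken at set times into 6% TCA, iced 15 min, spun at 18000g. Supernatant run on C18 RP-HPLC, 25–80% acetonitrile gradient over 15 min at 30 °C, absorbance at 214 and 280 nm.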

[7] = biological target: Somatostatin receptor type 2 (Homo sapiens, UniProt P30874); assay: Displacement of [125I-Tyr11]-SS14 from human SSTR2 expressed in HEK293-A cells incubated for 30 mins by gamma counting based competition radioligand binding assay; format: cell-based; method in brief: as §1
VSMC [8] = assay: Agonist activity at U-IIR in pig aorta VSMC assessed as increase of ERK1/2 phosphorylation at 500 nM incubated for 15 mins by Western blot analysis relative to control; conditions: Sus scrofa, filed as agonist
Method in brief: (§2)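 Primary smooth muscle cells from aortas of 4–6-month-old domestic pigs, grown from minced-tissue explants and used at passages 5–10. Cells were grown to 80% confluence, then exposed to peptide at 5 or 500 nM in 0.1% FCS/DMEM for 15 min. Lysates were taken in Tris/SDS buffer and probed on Western blot for phospho-ERK1/2 (Thr202/Tyr204). Signal was normalized to total ERK1/2 and to the untreated control. n = 2–4 independent experiments, each with 3–6 replicates.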

VSMC [9] = assay: Agonist activity at U-IIR in pig aorta VSMC assessed as increase of ERK1/2 phosphorylation at 5 nM incubated for 15 mins by Western blot analysis relative to control; conditions: Sus scrofa; method in brief: as §2
VSMC [10] = assay: Agonist activity at U-IIR in pig aorta VSMC assessed as increase of ERK1/2 phosphorylation incubated for 15 mins by Western blot analysis relative to control; conditions: Sus scrofa, filed as agonist; method in brief: as §2

Sequence of Somatostatin receptor type 3 (P32745 whole entry): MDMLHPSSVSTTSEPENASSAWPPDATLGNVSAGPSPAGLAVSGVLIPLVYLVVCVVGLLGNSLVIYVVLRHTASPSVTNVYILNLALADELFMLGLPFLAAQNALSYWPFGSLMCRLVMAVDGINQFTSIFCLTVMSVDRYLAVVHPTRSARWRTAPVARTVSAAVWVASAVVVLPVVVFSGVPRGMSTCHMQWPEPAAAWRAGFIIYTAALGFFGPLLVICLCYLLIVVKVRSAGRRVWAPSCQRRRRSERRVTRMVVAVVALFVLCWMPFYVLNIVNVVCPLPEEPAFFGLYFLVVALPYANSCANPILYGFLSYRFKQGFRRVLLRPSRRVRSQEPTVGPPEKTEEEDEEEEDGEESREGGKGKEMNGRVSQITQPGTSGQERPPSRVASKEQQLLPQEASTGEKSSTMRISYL
Sequence of Somatostatin receptor type 2 (P30874 whole entry): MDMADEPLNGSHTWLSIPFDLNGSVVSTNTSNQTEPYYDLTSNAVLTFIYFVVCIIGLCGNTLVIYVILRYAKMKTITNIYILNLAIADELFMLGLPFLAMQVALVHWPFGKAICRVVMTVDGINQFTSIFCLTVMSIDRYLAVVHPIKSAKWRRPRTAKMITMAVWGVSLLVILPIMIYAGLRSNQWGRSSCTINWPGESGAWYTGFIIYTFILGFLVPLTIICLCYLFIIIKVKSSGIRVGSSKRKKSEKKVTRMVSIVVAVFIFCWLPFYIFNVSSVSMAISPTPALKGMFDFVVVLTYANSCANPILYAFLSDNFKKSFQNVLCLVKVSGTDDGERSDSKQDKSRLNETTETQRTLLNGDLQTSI
Sequence of Somatostatin receptor type 5 (P35346 whole entry): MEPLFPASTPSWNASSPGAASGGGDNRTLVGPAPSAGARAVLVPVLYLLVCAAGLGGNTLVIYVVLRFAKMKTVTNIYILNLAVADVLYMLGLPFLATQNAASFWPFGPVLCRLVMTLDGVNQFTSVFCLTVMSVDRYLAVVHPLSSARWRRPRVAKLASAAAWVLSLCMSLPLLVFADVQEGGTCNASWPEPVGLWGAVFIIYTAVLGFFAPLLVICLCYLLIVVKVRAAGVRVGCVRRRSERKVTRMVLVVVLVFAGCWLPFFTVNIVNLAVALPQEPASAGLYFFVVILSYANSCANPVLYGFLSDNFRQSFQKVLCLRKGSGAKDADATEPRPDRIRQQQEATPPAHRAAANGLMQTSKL
Sequence of Somatostatin receptor type 1 (P30872 whole entry): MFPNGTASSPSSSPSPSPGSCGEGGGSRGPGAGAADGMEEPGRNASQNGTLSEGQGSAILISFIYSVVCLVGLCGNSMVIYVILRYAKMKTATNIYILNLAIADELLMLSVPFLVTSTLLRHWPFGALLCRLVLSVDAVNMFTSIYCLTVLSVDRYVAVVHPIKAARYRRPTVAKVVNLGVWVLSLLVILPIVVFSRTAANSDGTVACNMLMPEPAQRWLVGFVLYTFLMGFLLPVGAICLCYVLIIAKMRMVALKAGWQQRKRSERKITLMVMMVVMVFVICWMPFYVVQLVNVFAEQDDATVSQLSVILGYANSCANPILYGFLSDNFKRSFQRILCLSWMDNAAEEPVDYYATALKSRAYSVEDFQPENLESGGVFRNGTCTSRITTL

| Compound | IC50 (Urotensin-2 receptor [2]) [nM] | EC50 (Urotensin-2 receptor [4]) [nM] | half-life [6] [min] | other results |
| --- | --- | --- | --- | --- |
| CC(C)[C@H](NC(=O)[C@@H]1CSSC[C@H](NC(=O)[C@H](CC(=O)O)NC(=O)[C@@H]2CCCN2C(=O)[C@@H](NC(=O)[C@@H](N)CCC(=O)O)[C@@H](C)O)C(=O)N[C@@H](Cc2ccccc2)C(=O)N[C@@H](Cc2c[nH]c3ccccc23)C(=O)N[C@@H](CCCCN)C(=O)N[C@@H](Cc2ccc(O)cc2)C(=O)N1)C(N)=O | 2 | 1.46 | 209 | IC50 [1]: 10500 nM; IC50 [3]: 7600 nM; IC50 [5]: 8640 nM; IC50 [7]: 2980 nM |
| CCC(NC(=O)[C@H](Cc1ccc(O)c([N+](=O)[O-])c1)NC(=O)[C@H](CCCCN)NC(=O)[C@H](Cc1c[nH]c2ccccc12)NC(=O)[C@H](Cc1c[nH]c2ccccc12)NC(=O)[C@@H](N)CC(N)=O)C(N)=O (stereo partly specified) | 1090 | 3.47 | 55 | – |
| CCC(NC(=O)[C@H](Cc1ccc(O)cc1)NC(=O)[C@H](CCCCN)NC(=O)[C@H](Cc1c[nH]c2ccccc12)NC(=O)[C@H](Cc1c[nH]c2ccccc12)NC(=O)[C@@H](N)CC(N)=O)C(N)=O (stereo partly specified) | > 10000 | 60 | 50 | – |
| CCC(NC(=O)[C@H](Cc1ccc(O)cc1)NC(=O)[C@H](CCCCN)NC(=O)[C@H](Cc1c[nH]c2ccccc12)NC(=O)C(Cc1ccc2ccccc2c1)NC(=O)[C@@H](N)CC(N)=O)C(N)=O (stereo partly specified) | 7880 | 108 | 34 | – |
| CCC(NC(=O)[C@H](Cc1ccc(O)cc1)NC(=O)[C@H](CCCCN)NC(=O)[C@H](Cc1c[nH]c2ccccc12)NC(=O)[C@H](Cc1c[nH]c2ccccc12)NC(=O)[C@H](N)CC(N)=O)C(N)=O (stereo partly specified) | 4830 | 23 | 3120 | fold change (FC) (VSMC [8]): 1.9; Activity (VSMC [9]): inactive; Activity (VSMC [10]): Dose-dependent effect |
| CCC(NC(=O)[C@H](Cc1ccc(O)cc1)NC(=O)[C@H](CCCCN)NC(=O)[C@H](Cc1c[nH]c2ccccc12)NC(=O)[C@H](Cc1ccc2ccccc2c1)NC(=O)[C@H](N)CC(N)=O)C(N)=O (stereo partly specified) | 4890 | 25.5 | 770 | – |
| CC(C)[C@H](NC(=O)[C@@H]1CSSC[C@H](NC(=O)[C@H](CC(=O)O)NC(=O)[C@@H]2CCCN2C(=O)[C@@H](NC(=O)[C@@H](N)CCC(=O)O)[C@@H](C)O)C(=O)N[C@@H](Cc2ccccc2)C(=O)N[C@@H](Cc2c[nH]c3ccccc23)C(=O)N[C@@H](CCCCN)C(=O)N[C@@H](Cc2ccc(O)cc2)C(=O)N1)C(=O)O | – | – | – | fold change (FC) (VSMC [8]): 2.4; Activity (VSMC [9]): inactive; Activity (VSMC [10]): Dose-dependent effect |
| NCCCC[C@@H]1NC(=O)[C@H](Cc2c[nH]c3ccccc23)NC(=O)[C@H](Cc2ccccc2)NC(=O)[C@@H](N)CSSC[C@@H](C(N)=O)NC(=O)[C@H](Cc2ccc(O)cc2)NC1=O (H-CFWKYC-NH2; disulfide 1-6) | – | 3.8 | – | – |
| CC(C)[C@H](NC(=O)[C@@H]1CSSC[C@H](N)C(=O)N[C@@H](Cc2ccccc2)C(=O)N[C@@H](Cc2c[nH]c3ccccc23)C(=O)N[C@@H](CCCCN)C(=O)N[C@@H](Cc2ccc(O)cc2)C(=O)N1)C(N)=O (H-CFWKYCV-NH2; disulfide 1-6) | – | 0.83 | – | – |
| CC(C)[C@H](NC(=O)[C@@H]1CSSC[C@H](NC(=O)[C@@H](N)CC(=O)O)C(=O)N[C@@H](Cc2ccccc2)C(=O)N[C@@H](Cc2c[nH]c3ccccc23)C(=O)N[C@@H](CCCCN)C(=O)N[C@@H](Cc2ccc(O)cc2)C(=O)N1)C(N)=O (H-DCFWKYCV-NH2; disulfide 2-7) | 0.9 | 0.45 | 372 | – |
| CC(C)[C@H](NC(=O)[C@@H]1CSSC[C@H](NC(=O)[C@@H](N)Cc2ccccc2)C(=O)N[C@@H](Cc2ccccc2)C(=O)N[C@@H](Cc2c[nH]c3ccccc23)C(=O)N[C@@H](CCCCN)C(=O)N[C@@H](Cc2ccc(O)cc2)C(=O)N1)C(N)=O (H-FCFWKYCV-NH2; disulfide 2-7) | – | 4.8 | – | – |
| NCCCC[C@H](NC(=O)[C@H](Cc1c[nH]c2ccccc12)NC(=O)[C@@H](N)Cc1ccccc1)C(=O)N[C@@H](Cc1ccc(O)cc1)C(N)=O (H-FWKY-NH2) | – | 179 | – | – |
| COc1ccc(C[C@H](NC(=O)[C@H](CCCCN)NC(=O)[C@H](Cc2c[nH]c3ccccc23)NC(=O)[C@H](Cc2c[nH]c3ccccc23)NC(=O)[C@@H](N)CC(N)=O)C(=O)N[C@@H](CS)C(N)=O)cc1 (H-NWWKY(Me)C-NH2) | 890 | 10.2 | 15 | – |
| NCCCC[C@H](NC(=O)[C@H](Cc1c[nH]c2ccccc12)NC(=O)[C@H](Cc1c[nH]c2ccccc12)NC(=O)[C@@H](N)CC(N)=O)C(=O)N[C@@H](Cc1ccc(O)c([N+](=O)[O-])c1)C(=O)N[C@@H](CS)C(N)=O (H-NWWK[Tyr(3-NO2)]C-NH2) | 163 | 15.7 | 23 | – |
| NCCCC[C@H](NC(=O)[C@H](Cc1c[nH]c2ccccc12)NC(=O)[C@H](Cc1c[nH]c2ccccc12)NC(=O)[C@@H](N)CC(N)=O)C(=O)N[C@@H](Cc1ccc(O)c(S(=O)(=O)O)c1)C(=O)N[C@@H](CS)C(N)=O (H-NWWK[X1]C-NH2) | > 10000 | 330 | 11 | – |
| NCCCC[C@H](NC(=O)[C@H](Cc1c[nH]c2ccccc12)NC(=O)[C@H](Cc1ccc2ccccc2c1)NC(=O)[C@@H](N)CC(N)=O)C(=O)N[C@@H](Cc1ccc(O)c([N+](=O)[O-])c1)C(=O)N[C@@H](CS)C(N)=O (H-N[2Nal]WK[Tyr(3-NO2)]C-NH2) | 430 | 8.13 | 37 | – |
| NCCCC[C@H](NC(=O)[C@H](Cc1c[nH]c2ccccc12)NC(=O)C(Cc1ccc2ccccc2c1)NC(=O)[C@@H](N)CC(N)=O)C(=O)N[C@@H](Cc1ccc(O)cc1)C(=O)N[C@@H](CS)C(N)=O (stereo partly specified) (H-N[ξ2Nal]WKYC-NH2) | 3060 | 74.9 | 17 | – |

| Compound | IC50 (Urotensin-2 receptor [2]) [nM] | EC50 (Urotensin-2 receptor [4]) [nM] | half-life [6] [min] | other results |
| --- | --- | --- | --- | --- |
| NCCCC[C@H](NC(=O)[C@H](Cc1c[nH]c2ccccc12)NC(=O)[C@@H](N)Cc1ccccc1)C(N)=O (H-Phe-Trp-Lys-NH2) | – | > 10000 | – | – |
| CC(C)[C@H](NC(=O)[C@@H]1CSSC[C@H](NC(=O)[C@@H](N)CCC(N)=O)C(=O)N[C@@H](Cc2ccccc2)C(=O)N[C@@H](Cc2c[nH]c3ccccc23)C(=O)N[C@@H](CCCCN)C(=O)N[C@@H](Cc2ccc(O)cc2)C(=O)N1)C(N)=O (H-QCFWKYCV-NH2; disulfide 2-7) | – | 1.99 | – | – |
| CC(C)[C@H](NC(=O)[C@@H]1CSSC[C@H](NC(=O)[C@@H](N)[C@@H](C)O)C(=O)N[C@@H](Cc2ccccc2)C(=O)N[C@@H](Cc2c[nH]c3ccccc23)C(=O)N[C@@H](CCCCN)C(=O)N[C@@H](Cc2ccc(O)cc2)C(=O)N1)C(N)=O (H-TCFWKYCV-NH2; disulfide 2-7) | – | 3.9 | – | – |
| NCCCC[C@H](NC(=O)[C@@H](N)Cc1c[nH]c2ccccc12)C(=O)N[C@@H](Cc1ccc(O)cc1)C(N)=O (H-Trp-Lys-Tyr-NH2) | – | > 10000 | – | – |
| H-CFWKY-NH2 | – | 201 | – | – |
| H-DHFWKYCV-NH2 | – | 29.8 | – | – |
| H-DNFWKYCV-NH2 | – | 155 | – | – |
| H-DVFWKYCV-NH2 | 300 | 32.6 | 19 | – |
| H-FWKYC-NH2 | – | 141 | – | – |
| H-NWWKYC-NH2 | 1550 | 10 | 19 | – |
| H-NWWKYD-NH2 | – | 50.4 | – | – |
| H-NWWKYE-NH2 | – | 65.6 | – | – |
| H-NWWKYS-NH2 | – | 91.5 | – | – |
| H-NWWKYT-NH2 | – | 143 | – | – |
| H-QVFWKYCV-NH2 | – | 9.63 | – | – |
| H-TVFWKYCV-NH2 | – | 11.2 | – | – |
| H-TWWKYC-NH2 | – | 103 | – | – |
